Results from ChEMBL document CHEMBL2203117, “Synthesis and biological activities of N-(3-carboxylpropyl)-5-amino-2-hydroxy-3-tridecyl-1,4-benzoquinone and analogues” (2012).
Activity calls are given as the source filed them. The calls are words filed in the database; no cut-off is given here.

How the values were obtained:
[1] = tested on: GM15850; assay: Cytoprotective activity in human GM15850 cells assessed as glutathione depletion-induced reduction of cell viability at 5 uM after 17 hrs by trypan blue exclusion assay relative to control; type: functional
In short: (§1)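 FRDA lymphocytes were grown in RPMI 1640 with 15% fetal calf serum and 2 mM glutamine. Cells seeded at 5 × 10⁵ cells/mL were preincubated with compound for 17 h at 37 °C, then given 5 mM DEM for a further 6 h. Viability was scored by 0.4% trypan blue exclusion on a hemacytometer, counting at least 500 cells per group. Values are % of the untreated control (100%). Mean ± SEM, n = 3.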

[2] = tested on: CCRF-CEM; assay: Antioxidant activity in human CEM cells assessed as inhibition of glutathione depletion-induced ROS production at 5 uM after 16 hrs using DCFH-DA staining by flow cytometry analysis; type: functional, cell-based
In short: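 CEM leukemia lymphocytes (5 × 10⁵ cells in 1 mL) were given compound for 16 h at 37 °C in 5% CO2. They were then exposed to 5 mM diethyl maleate for 40 min to deplete GSH. After a PBS wash they were stained with 10 μM DCFH-DA in PBS with 20 mM glucose for 20 min at 37 °C in the dark. DCF fluorescence was read by flow cytometry (488 nm excitation, FL1-H), 10 000 events. Mean ± SEM of two experiments, each in duplicate.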

[3] = tested on: GM15850; assay: Antioxidant activity in human GM15850 cells assessed as inhibition of glutathione depletion-induced ROS production at 5 uM after 16 hrs using DCFH-DA staining by flow cytometry analysis; type: functional, cell-based
In short: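 FRDA lymphocytes (5 × 10⁵ cells in 1 mL) were pretreated with compound for 16 h at 37 °C in 5% CO2. GSH was then depleted with 5 mM diethyl maleate for 80 min. Cells were washed and loaded with 10 μM DCFH-DA in PBS with 20 mM glucose for 20 min at 37 °C in the dark. DCF was measured by flow cytometry (488 nm, FL1-H), 10 000 events. Two experiments in duplicate, mean ± SEM.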

[4] = tested on: GM15850; assay: Protection against DEM-induced loss of mitochondrial membrane potential in human GM15850 cells at 5 uM after 16 hrs using TMRM/JC-1 staining by flow cytometry analysis relative to control; type: functional
In short: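 FRDA lymphocytes were pretreated with compound for 16 h, then given 5 mM DEM for 140 min. Cells were washed twice with PBS and stained with 250 nM TMRM in PBS-glucose for 15 min at 37 °C in the dark. Flow cytometry read the FL2-H channel (488 nm excitation), 10 000 events, with FCCP as the depolarized control. Result is the % of cells with intact Δψm (top right quadrant). Mean ± SEM of three experiments in duplicate.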

[5] = Antioxidant activity in human GM15850 cells assessed as inhibition of glutathione depletion-induced lipid peroxidation at 10 uM after 16 hrs using C11-BODIPY581/591 by FACS analysis relative to control; type: functional; design: scale not given: the % may be the effect or the level left
In short: (§2)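 FRDA lymphocytes at 5 × 10⁵ cells/mL received compound (5 or 10 μM final) for 16 h at 37 °C. Cells were loaded with 1 μM C11-BODIPY581/591 in phenol red-free RPMI for 30 min in the dark, then stressed with 5 mM DEM for 2 h. After washing, green (oxidized) fluorescence was read by FACS, 10 000 events. Scavenging % = [(100 − % mean)/(100 − % mean of untreated control)] × 100. Duplicates, three independent experiments.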

[6] = Antioxidant activity in human GM15850 cells assessed as inhibition of glutathione depletion-induced lipid peroxidation at 5 uM after 16 hrs using C11-BODIPY581/591 by FACS analysis relative to control; type: functional; design: scale not given: the % may be the effect or the level left; in short: as §2
[7] = tested on: GM15850; assay: Cytoprotective activity in human GM15850 cells assessed as glutathione depletion-induced reduction of cell viability at 0.25 uM after 17 hrs by trypan blue exclusion assay relative to control; type: functional; in short: as §1
[8] = tested on: GM15850; assay: Cytoprotective activity in human GM15850 cells assessed as glutathione depletion-induced reduction of cell viability at 2.5 uM after 17 hrs by trypan blue exclusion assay relative to control; type: functional; in short: as §1
[9] = tested on: GM15850; assay: Cytoprotective activity in human GM15850 cells assessed as glutathione depletion-induced reduction of cell viability at 0.125 uM after 17 hrs by trypan blue exclusion assay relative to control; type: functional; in short: as §1

Row | SMILES | Activity [1] | Activity [2] | Activity [3] | Activity [4] | Activity [5] | Activity [6] | Activity [7] | Activity [8] | Activity [9]
1 | CCCCCCCCCCCCCC1=C(O)C(=O)C=C(NCCCC(=O)O)C1=O | 36% | Active | Active | 27% | 24% | 8% |  |  | 
2 | CCCCCCCCCCCCCC1=C(OC)C(=O)C=C(NCCCC(=O)OC(C)(C)C)C1=O | 93% | Active | Active | 85% | 86% | 72% | 58% | 84% | 48%
3 | CCCCCCCCCCCCCC1=C(OC)C(=O)C=C(NCCCC(=O)O)C1=O | 74% | Active | Active | 60% | 51% | 41% |  |  | 
4 | CCCCCCCCCCCCCC1=C(O)C(=O)C=C(NCCCC(=O)OC(C)(C)C)C1=O | 50% | Active | Active | 40% | 37% | 26% |  |  | 
